According to ChEMBL document CHEMBL4219109, “Design, synthesis and biological evaluation of novel hydroxamic acid based histone deacetylase 6 selective inhibitors bearing phenylpyrazol scaffold as surface recognition motif” (Bioorg Med Chem, 2018):

Experiments:
Histone deacetylase = assay: Inhibition of HDAC in human HeLa nuclear extract using Boc-Lys-(Ac)-AMC as substrate preincubated for 15 mins followed by substrate addition measured after 60 mins by fluorescence assay; format: protein assay
Histone deacetylase 1 = Histone deacetylase 1 (Homo sapiens, UniProt Q13547); assay: Inhibition of full length recombinant human C-terminal FLAG/His-tagged HDAC1 expressed in baculovirus infected sf9 cells using Boc-Lys-(Ac)-AMC as substrate preincubated for 15 mins followed by substrate addition measured after 60 mins by fluorescence assay
Chain of Histone deacetylase 1 (Q13547 whole entry): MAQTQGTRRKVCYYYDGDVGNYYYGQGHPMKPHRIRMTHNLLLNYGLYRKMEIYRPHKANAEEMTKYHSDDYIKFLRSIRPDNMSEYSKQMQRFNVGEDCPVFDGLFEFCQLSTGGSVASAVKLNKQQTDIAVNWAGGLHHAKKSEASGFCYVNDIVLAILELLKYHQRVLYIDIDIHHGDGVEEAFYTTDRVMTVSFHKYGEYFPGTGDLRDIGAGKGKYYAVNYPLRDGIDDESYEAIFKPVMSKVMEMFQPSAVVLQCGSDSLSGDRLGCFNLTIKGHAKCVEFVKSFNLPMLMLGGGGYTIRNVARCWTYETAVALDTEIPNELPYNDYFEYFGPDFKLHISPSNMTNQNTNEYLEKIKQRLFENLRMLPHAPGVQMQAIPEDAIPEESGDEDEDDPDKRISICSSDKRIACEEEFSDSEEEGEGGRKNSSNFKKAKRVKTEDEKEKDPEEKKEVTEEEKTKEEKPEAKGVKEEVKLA

Histone deacetylase 2 = Histone deacetylase 2 (Homo sapiens, UniProt Q92769); assay: (§1) Inhibition of full length recombinant human C-terminal His-tagged HDAC2 expressed in baculovirus infected sf9 cells using Boc-Lys-(Ac)-AMC as substrate preincubated for 15 mins followed by substrate addition measured after 60 mins by fluorescence assay
Chain of Histone deacetylase 2 (Q92769 whole entry, the tested form may be a part): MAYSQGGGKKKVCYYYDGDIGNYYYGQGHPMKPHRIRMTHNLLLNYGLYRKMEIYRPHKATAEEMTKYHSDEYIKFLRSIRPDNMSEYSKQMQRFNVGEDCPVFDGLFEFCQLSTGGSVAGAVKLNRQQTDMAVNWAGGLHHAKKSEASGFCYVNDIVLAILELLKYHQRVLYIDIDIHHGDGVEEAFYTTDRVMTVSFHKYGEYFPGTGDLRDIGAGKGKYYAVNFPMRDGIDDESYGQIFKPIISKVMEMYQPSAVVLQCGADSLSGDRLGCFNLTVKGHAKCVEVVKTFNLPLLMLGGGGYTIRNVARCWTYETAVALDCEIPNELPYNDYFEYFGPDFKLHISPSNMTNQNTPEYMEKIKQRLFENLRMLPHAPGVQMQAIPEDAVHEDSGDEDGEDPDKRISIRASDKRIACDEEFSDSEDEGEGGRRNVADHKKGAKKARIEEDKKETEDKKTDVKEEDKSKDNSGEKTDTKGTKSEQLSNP

[1] = biological target: Histone deacetylase 3/Nuclear receptor corepressor 2 (HDAC3/NCoR2) (Homo sapiens, UniProt O15379); assay: as §1, with “HDAC3/N-terminal GST-tagged NCOR2 (395 to 489 residues)” for “HDAC2”
Chain of Histone deacetylase 3/Nuclear receptor corepressor 2 (HDAC3/NCoR2) (O15379 whole entry, the tested form may be a part): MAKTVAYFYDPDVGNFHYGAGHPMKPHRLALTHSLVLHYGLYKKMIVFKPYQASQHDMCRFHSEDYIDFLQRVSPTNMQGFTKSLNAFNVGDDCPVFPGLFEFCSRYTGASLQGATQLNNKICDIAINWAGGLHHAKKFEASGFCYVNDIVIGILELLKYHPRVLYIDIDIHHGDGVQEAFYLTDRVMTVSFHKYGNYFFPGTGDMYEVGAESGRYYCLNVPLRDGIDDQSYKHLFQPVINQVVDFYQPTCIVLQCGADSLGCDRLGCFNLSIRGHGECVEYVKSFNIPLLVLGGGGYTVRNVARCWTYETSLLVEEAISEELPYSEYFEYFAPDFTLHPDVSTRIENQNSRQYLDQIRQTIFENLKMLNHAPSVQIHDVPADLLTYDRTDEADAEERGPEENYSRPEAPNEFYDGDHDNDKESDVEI
Chain of Histone deacetylase 3/Nuclear receptor corepressor 2 (HDAC3/NCoR2) (Q9Y618 whole entry, further chain, the tested form may be a part): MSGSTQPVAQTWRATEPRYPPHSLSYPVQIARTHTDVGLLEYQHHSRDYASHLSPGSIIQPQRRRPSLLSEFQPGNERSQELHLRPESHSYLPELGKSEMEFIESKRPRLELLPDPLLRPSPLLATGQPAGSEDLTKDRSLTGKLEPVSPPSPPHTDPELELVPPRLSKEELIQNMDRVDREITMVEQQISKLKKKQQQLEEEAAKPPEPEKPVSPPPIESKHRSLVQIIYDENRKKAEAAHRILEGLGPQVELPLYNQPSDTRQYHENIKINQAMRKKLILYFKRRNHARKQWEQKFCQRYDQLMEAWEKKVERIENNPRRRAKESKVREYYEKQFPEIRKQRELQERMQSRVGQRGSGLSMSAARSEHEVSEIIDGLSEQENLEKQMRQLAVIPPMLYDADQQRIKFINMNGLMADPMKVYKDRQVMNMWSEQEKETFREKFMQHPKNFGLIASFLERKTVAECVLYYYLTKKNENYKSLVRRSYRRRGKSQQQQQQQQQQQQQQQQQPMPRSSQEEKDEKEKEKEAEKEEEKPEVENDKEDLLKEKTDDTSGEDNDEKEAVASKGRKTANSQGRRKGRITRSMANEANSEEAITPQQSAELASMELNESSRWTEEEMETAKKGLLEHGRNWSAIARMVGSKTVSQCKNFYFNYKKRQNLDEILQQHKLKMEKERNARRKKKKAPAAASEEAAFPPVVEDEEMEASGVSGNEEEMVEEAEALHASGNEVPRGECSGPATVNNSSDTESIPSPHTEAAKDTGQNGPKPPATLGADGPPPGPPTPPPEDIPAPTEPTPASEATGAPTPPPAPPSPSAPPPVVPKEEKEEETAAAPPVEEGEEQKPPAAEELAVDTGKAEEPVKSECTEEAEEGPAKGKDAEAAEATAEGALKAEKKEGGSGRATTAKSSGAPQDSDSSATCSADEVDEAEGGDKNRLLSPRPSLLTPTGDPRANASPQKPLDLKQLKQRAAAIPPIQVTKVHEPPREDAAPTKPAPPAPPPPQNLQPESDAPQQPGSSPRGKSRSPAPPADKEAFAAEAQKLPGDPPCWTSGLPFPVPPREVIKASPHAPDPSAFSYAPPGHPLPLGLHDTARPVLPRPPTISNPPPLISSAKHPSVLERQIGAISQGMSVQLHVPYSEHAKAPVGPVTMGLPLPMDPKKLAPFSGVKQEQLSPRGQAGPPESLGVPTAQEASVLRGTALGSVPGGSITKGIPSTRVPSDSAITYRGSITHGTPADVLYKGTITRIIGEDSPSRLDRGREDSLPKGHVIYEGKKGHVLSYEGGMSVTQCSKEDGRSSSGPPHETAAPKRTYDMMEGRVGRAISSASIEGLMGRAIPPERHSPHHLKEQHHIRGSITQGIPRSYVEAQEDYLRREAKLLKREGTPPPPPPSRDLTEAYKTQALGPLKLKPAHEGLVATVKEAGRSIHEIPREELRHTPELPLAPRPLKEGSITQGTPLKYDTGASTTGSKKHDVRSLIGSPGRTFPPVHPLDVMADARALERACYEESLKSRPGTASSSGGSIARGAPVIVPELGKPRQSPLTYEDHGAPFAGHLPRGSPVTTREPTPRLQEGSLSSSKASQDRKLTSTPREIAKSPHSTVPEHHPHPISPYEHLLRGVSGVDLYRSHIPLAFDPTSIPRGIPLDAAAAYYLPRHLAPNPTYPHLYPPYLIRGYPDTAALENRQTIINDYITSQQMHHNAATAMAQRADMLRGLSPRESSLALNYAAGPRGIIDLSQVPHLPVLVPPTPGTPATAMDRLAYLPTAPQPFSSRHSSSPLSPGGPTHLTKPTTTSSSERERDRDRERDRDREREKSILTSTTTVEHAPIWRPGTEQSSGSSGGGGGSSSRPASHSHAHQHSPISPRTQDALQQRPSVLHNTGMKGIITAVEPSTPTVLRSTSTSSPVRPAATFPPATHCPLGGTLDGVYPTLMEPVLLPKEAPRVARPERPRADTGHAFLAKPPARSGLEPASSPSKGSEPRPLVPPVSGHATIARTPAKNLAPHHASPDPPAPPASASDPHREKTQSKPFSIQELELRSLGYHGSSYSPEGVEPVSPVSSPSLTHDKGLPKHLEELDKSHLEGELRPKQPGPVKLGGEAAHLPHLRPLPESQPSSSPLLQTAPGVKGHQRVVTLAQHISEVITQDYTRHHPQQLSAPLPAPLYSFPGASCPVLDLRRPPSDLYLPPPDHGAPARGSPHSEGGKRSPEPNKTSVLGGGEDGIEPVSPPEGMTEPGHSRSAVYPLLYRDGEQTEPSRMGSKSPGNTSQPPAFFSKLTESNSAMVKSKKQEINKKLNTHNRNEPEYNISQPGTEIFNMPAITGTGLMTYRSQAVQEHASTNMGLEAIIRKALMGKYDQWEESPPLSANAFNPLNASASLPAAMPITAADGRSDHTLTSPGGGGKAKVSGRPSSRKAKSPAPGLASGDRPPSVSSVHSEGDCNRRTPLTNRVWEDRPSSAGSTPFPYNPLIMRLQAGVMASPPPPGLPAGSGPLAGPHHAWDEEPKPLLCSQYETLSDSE

[2] = biological target: T1, Protein deacetylase HDAC6 (Homo sapiens, UniProt Q9UBN7); assay: Inhibition of full length recombinant human N-terminal GST-tagged HDAC6 expressed in baculovirus infected sf9 cells using Boc-Lys-(Ac)-AMC as substrate preincubated for 15 mins followed by substrate addition measured after 60 mins by fluorescence assay
T1 sequence (Q9UBN7 whole entry): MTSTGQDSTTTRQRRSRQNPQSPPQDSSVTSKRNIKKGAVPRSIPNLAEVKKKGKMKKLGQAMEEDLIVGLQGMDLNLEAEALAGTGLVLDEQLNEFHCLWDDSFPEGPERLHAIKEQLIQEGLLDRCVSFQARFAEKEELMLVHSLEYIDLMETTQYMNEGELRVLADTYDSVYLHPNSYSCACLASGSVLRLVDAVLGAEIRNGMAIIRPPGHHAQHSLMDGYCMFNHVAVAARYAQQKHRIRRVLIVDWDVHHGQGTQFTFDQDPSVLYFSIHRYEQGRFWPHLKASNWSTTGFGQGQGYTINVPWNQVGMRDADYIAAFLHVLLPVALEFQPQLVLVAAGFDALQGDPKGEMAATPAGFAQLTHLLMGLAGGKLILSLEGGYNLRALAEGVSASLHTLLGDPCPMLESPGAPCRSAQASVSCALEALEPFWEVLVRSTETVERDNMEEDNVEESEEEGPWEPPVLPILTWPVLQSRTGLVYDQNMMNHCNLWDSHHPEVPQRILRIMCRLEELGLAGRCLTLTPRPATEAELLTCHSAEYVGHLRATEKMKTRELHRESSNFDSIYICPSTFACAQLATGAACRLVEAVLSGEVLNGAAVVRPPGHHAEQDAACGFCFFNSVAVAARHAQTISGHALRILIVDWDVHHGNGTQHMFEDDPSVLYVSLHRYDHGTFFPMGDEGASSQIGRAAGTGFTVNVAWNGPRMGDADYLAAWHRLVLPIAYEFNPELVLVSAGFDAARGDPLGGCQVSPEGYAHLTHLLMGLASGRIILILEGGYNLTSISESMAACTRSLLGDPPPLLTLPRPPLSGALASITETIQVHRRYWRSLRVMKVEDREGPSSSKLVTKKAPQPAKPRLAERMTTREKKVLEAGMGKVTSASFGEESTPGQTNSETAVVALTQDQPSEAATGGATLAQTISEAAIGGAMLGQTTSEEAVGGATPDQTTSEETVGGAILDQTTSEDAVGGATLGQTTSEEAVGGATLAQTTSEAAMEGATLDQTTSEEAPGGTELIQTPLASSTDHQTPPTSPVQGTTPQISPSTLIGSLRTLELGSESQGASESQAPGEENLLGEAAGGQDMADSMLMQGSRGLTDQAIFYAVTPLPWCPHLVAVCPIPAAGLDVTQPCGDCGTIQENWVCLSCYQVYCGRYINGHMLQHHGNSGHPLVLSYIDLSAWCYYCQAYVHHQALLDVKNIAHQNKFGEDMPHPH

Histone deacetylase 8 = biological target: T2, Histone deacetylase 8 (Homo sapiens, UniProt Q9BY41); assay: Inhibition of full length recombinant human C-terminal His-tagged HDAC8 expressed in baculovirus infected sf9 cells using Boc-Lys-(TFA)-AMC as substrate preincubated for 15 mins followed by substrate addition measured after 60 mins by fluorescence assay
T2 sequence (Q9BY41 whole entry): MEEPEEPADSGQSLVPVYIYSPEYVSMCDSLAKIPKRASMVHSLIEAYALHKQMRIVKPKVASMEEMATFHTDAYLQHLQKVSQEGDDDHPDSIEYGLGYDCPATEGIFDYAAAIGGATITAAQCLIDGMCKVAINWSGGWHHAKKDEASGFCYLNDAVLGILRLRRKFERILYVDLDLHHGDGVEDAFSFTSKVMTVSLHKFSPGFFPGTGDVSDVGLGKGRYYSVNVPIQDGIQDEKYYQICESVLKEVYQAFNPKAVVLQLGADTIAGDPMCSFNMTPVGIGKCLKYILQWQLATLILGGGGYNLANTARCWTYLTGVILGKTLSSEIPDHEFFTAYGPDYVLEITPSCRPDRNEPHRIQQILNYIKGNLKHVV

A549 = assay: Antiproliferative activity against human A549 cells after 96 hrs by MTT assay; format: functional
Outline: (§2)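 Cells from Shanghai Cell Bank; A549 grown in high-glucose DMEM and HepG2 in MEM, both with 10% FBS plus penicillin/streptomycin, at 37°C in 5% CO₂. Seeded at 1.5-3.5×10⁴ cells/well for 24 h, then given graded compound concentrations for 96 h. MTT solution (2 mg/mL) added for 4 h, formazan dissolved in DMSO, A570 read. Growth expressed as treated/untreated cell number ratio.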

HepG2 = assay: Antiproliferative activity against human HepG2 cells after 96 hrs by MTT assay; format: functional; outline: as §2

| SMILES | IC50 (Histone deacetylase) | IC50 (Histone deacetylase 1) | IC50 (Histone deacetylase 2) | IC50 [1] | IC50 [2] | IC50 (Histone deacetylase 8) | GI50 (A549; Homo sapiens, A549, 96 h) | GI50 (HepG2; Homo sapiens, HepG2, 96 h) | GI50 (A549) | GI50 (HepG2) |
| --- | --- | --- | --- | --- | --- | --- | --- | --- | --- | --- |
| Cc1ccc(-c2cc(C(F)(F)F)nn2Cc2ccc(C(=O)NO)cc2)cc1 | 231 nM | 925 nM | 1220 nM | 128 nM | 27 nM | > 5000 nM | 10600 nM | 7500 nM |  |  |
| O=C(CCCNC(=O)c1cc(-c2ccc(F)cc2)[nH]n1)NO | 2603 nM | 3740 nM | 1830 nM | 1430 nM | 1060 nM | > 5000 nM | > 100000 nM | 88000 nM |  |  |
| CCCc1cc(-c2ccc(F)cc2)n(Cc2ccc(C(=O)NO)cc2)n1 | 3827 nM | > 5000 nM | 2880 nM | 1940 nM | 167 nM | > 5000 nM | 16000 nM | 6660 nM |  |  |
| O=C(NO)c1ccc(Cn2nc(-c3ccc(F)cc3)cc2Cc2ccccc2)cc1 | 1028 nM | 1880 nM | 763 nM | 619 nM | 326 nM | > 5000 nM |  |  |  |  |
| O=C(CCCCNC(=O)c1cc(-c2ccc(F)cc2)[nH]n1)NO | 644 nM | 1040 nM | 883 nM | 671 nM | 275 nM | > 5000 nM | > 100000 nM | > 100000 nM |  |  |
| Cc1ccc(-c2cc(C)n(Cc3ccc(C(=O)NO)cc3)n2)cc1 | 13 nM | 133 nM | 41 nM | 26 nM | 7 nM | > 5000 nM | 11200 nM | 21200 nM |  |  |
| Cc1ccc(-c2cc(C(F)(F)F)nn2-c2ccc(C(=O)NO)cc2)cc1 | 1139 nM | 836 nM | 919 nM | 736 nM | 359 nM | > 5000 nM | > 100000 nM | > 100000 nM |  |  |
| Cc1ccc(-c2cc(C(F)(F)F)n(CCc3ccc(C(=O)NO)cc3)n2)cc1 | 121 nM | 352 nM | 549 nM | 80 nM | 78 nM | > 5000 nM | > 100000 nM | 27600 nM |  |  |
| CCc1cc(-c2ccc(F)cc2)n(Cc2ccc(C(=O)NO)cc2)n1 | 1792 nM | 3610 nM | 1500 nM | 1840 nM | 69 nM | > 5000 nM | 16700 nM | 7760 nM |  |  |
| O=C(NO)c1ccc(CNC(=O)c2cc(-c3ccc(F)cc3)[nH]n2)cc1 | 22 nM | 38 nM | 17 nM | 9 nM | 1 nM | > 5000 nM | 20200 nM | 38100 nM |  |  |
| Cc1cc(-c2ccc3c(c2)OCO3)n(Cc2ccc(C(=O)NO)cc2)n1 | 16 nM | 430 nM | 135 nM | 92 nM | 36 nM | > 5000 nM | 23200 nM | 16500 nM |  |  |
| O=C(CCNC(=O)c1cc(-c2ccc(F)cc2)[nH]n1)NO | > 5000 nM | > 5000 nM | > 5000 nM | > 5000 nM | > 5000 nM | > 5000 nM | 46900 nM | 76000 nM |  |  |
| Cc1cc(-c2ccc3c(c2)OCO3)nn1Cc1ccc(C(=O)NO)cc1 | 8 nM | 24 nM | 40 nM | 36 nM | 5 nM | > 5000 nM | 28100 nM | 20800 nM |  |  |
| O=C(NO)c1ccc(Cn2nc(Cc3ccccc3)cc2-c2ccc(F)cc2)cc1 | > 5000 nM | > 5000 nM | > 5000 nM | > 5000 nM | 420 nM | > 5000 nM |  |  |  |  |
| Cc1ccc(-c2cc(C)nn2Cc2ccc(C(=O)NO)cc2)cc1 | 22 nM | 694 nM | 76 nM | 53 nM | 29 nM | > 5000 nM | 12400 nM | 13300 nM |  |  |
| O=C(CCCCCCNC(=O)c1cc(-c2ccc(F)cc2)[nH]n1)NO | 43 nM | 79 nM | 40 nM | 35 nM | 22 nM | 2950 nM | 1980 nM | 23200 nM |  |  |
| Cc1ccc(-c2cc(C(F)(F)F)n(Cc3ccc(C(=O)NO)cc3)n2)cc1 | 33 nM | 110 nM | 47 nM | 21 nM | 16 nM | > 5000 nM | 15500 nM | 8580 nM |  |  |
| Cc1ccc(-c2cc(C(F)(F)F)nn2CCc2ccc(C(=O)NO)cc2)cc1 | 1460 nM | 1070 nM | 635 nM | 816 nM | 540 nM | > 5000 nM | 29300 nM | 24000 nM |  |  |
| O=C(CCCCCCC(=O)Nc1ccccc1)NO [VORINOSTAT] |  |  |  |  |  |  |  |  | 5020 nM | 22000 nM |
| Cc1ccc(-c2cc(C(F)(F)F)nn2-c2ccc(S(N)(=O)=O)cc2)cc1 [CELECOXIB] | 1637 nM | 1190 nM |  |  | 643 nM |  |  |  |  |  |
| Cc1cc(-c2ccc(F)cc2)nn1Cc1ccc(C(=O)NO)cc1 | 40 nM | 480 nM | 114 nM | 69 nM | 8 nM | > 5000 nM | 11400 nM | 30000 nM |  |  |
| O=C(CCCCCNC(=O)c1cc(-c2ccc(F)cc2)[nH]n1)NO | 58 nM | 66 nM | 42 nM | 36 nM | 29 nM | 3710 nM | 7090 nM | 47600 nM |  |  |
| CCc1cc(-c2ccc(F)cc2)nn1Cc1ccc(C(=O)NO)cc1 | 165 nM | 487 nM | 391 nM | 228 nM | 35 nM | > 5000 nM | 19200 nM | 16700 nM |  |  |
| CCCc1cc(-c2ccc(F)cc2)nn1Cc1ccc(C(=O)NO)cc1 | 476 nM | 541 nM | 362 nM | 290 nM | 107 nM | > 5000 nM | 15200 nM | 16800 nM |  |  |
